Results: publication PMC3517043 (ChemMedChem, 2012)
In brackets after ≈: the same amount, converted by molar mass. Like-named read-outs stand apart in the source and are kept apart here. Square brackets hold non-standard residues; d marks the D form. Ends that are not written are not given here. Peptide text beside a SMILES is read from it. NMeI = CC[C@H](C)[C@H](NC)C(=O)O; NMeV = CN[C@H](C(=O)O)C(C)C; NMeA = CN[C@@H](C)C(=O)O; Sar = CNCC(=O)O

How the values were obtained:
[1] = test system: Aβ42-induced toxicity in differentiated PC-12 cells; format: cell-based, rat; conditions: for IC50: 24 h; for Decrease in activity relative to the corresponding N-Me-A analogue (MTT): original side-chain restored versus N-Me-A at the same position
[2] = test system: Aβ42-induced toxicity in differentiated PC-12 cells; format: cell-based, rat; conditions: for IC50: 48 h; for Decrease in activity relative to the corresponding N-Me-A analogue (LDH): original side-chain restored versus N-Me-A at the same position
[3] = Solubility by filtration assay; format: physicochemical; conditions: pH 7.4
[4] = test system: differentiated PC-12 cells; assay: Toxicity of peptides alone, MTT cell viability assay; format: cell-based, rat; conditions: peptide alone at 50 μM, 24 h
Procedure, shortened: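 PC-12 cells differentiated with nerve growth factor (50 ng/mL) for 48 h. Peptide dissolved in a small amount of 60 mM NaOH, diluted to 50 μM in culture medium, and incubated alone with cells for 24 h. Viability read by MTT kit. Controls were NaOH at matching concentration and medium alone. Percentage viability was scaled to 1 μM staurosporine, taken as 100% loss.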

[5] = test system: mouse primary hippocampal neurons; conditions: cited from earlier work
[6] = test system: Aβ42; conditions: read-out: IC50, inhibition of Aβ42 hexamer formation; photo-induced cross-linking of unmodified proteins; cited from earlier work

| Compound | IC50 [1] [µM] | IC50 [2] [µM] | solubility at 1 min ([3]; 10 mM sodium phosphate buffer) [µM] | also measured |
| --- | --- | --- | --- | --- |
| CC[C@H](C)[C@H](N)C(=O)N[C@H](C(=O)NCC(=O)N[C@@H](CC(C)C)C(=O)N[C@@H](CCSC)C(=O)N[C@H](C(=O)NCC(=O)NCC(=O)N[C@H](C(=O)N[C@H](C(=O)N(C)[C@H](C(=O)N[C@@H](C)C(=O)O)[C@@H](C)CC)C(C)C)C(C)C)C(C)C)[C@@H](C)CC [[N-Me-I11]Aβ3(31–42), IIGLMVGGW-(N-Me)I-A] (H-IIGLMVGGVV[NMeI]A-OH; N-terminus assumed) | 13 ± 1 | 49 ± 3 | 132 ± 34 (≈ 153 µg/mL) |  |
| CC[C@H](C)[C@H](N)C(=O)N[C@H](C(=O)NCC(=O)N[C@@H](CC(C)C)C(=O)N[C@@H](CCSC)C(=O)N[C@H](C(=O)N(C)[C@@H](C)C(=O)NCC(=O)N[C@H](C(=O)N[C@H](C(=O)N[C@H](C(=O)N[C@@H](C)C(=O)O)[C@@H](C)CC)C(C)C)C(C)C)C(C)C)[C@@H](C)CC [[N-Me-A7]Aβ(31–42), IIGLMV-(N-Me)A-GWIA] (H-IIGLMV[NMeA]GVVIA-OH; N-terminus assumed) |  |  | 88 ± 14 (≈ 103 µg/mL) |  |
| CC[C@H](C)[C@H](N)C(=O)N[C@H](C(=O)NCC(=O)N[C@@H](CC(C)C)C(=O)N[C@@H](CCSC)C(=O)N[C@H](C(=O)NCC(=O)NCC(=O)N(C)[C@@H](C)C(=O)N[C@H](C(=O)N[C@H](C(=O)N[C@@H](C)C(=O)O)[C@@H](C)CC)C(C)C)C(C)C)[C@@H](C)CC [[N-Me-A9]Aβ(31–42), IIGLMVGG-(N-Me)A-VIA] (H-IIGLMVGG[NMeA]VIA-OH; N-terminus assumed) | 6 ± 1 | 7 ± 1 | 115 ± 21 (≈ 130 µg/mL) | Improvement of IC50 relative to the parent peptide (MTT) ([1]; relative to Aβ(31–42)): 3 fold; Improvement of IC50 relative to the parent peptide (LDH) ([2]; relative to Aβ(31–42)): 6 fold |
| CC[C@H](C)[C@H](NC)C(=O)N[C@H](C(=O)NCC(=O)N[C@@H](CC(C)C)C(=O)N[C@@H](CCSC)C(=O)N[C@H](C(=O)NCC(=O)NCC(=O)N[C@H](C(=O)N[C@H](C(=O)N[C@H](C(=O)N[C@@H](C)C(=O)O)[C@@H](C)CC)C(C)C)C(C)C)C(C)C)[C@@H](C)CC [[N-Me-I1]Aβ3(31–42), (N-Me)I-IGLMVGGWIA] (H-[NMeI]IGLMVGGVVIA-OH; N-terminus assumed) |  |  | 7 ± 1 (≈ 8.09 µg/mL) | Toxicity of the peptide itself (cell viability, MTT) ([4]; listed as [N-Me-I1]Aβ(31–42)): as toxic as [N-Me-A1]Aβ(31–42) |
| CC[C@H](C)[C@H](N)C(=O)N[C@H](C(=O)N(C)[C@@H](C)C(=O)N[C@@H](CC(C)C)C(=O)N[C@@H](CCSC)C(=O)N[C@H](C(=O)NCC(=O)NCC(=O)N[C@H](C(=O)N[C@H](C(=O)N[C@H](C(=O)N[C@@H](C)C(=O)O)[C@@H](C)CC)C(C)C)C(C)C)C(C)C)[C@@H](C)CC [[N-Me-A3]Aβ(31–42), II-(N-Me)A-LMVGGWIA] | 18 ± 1 | 34 ± 3 | 102 ± 16 (≈ 119 µg/mL) |  |
| CC[C@H](C)[C@H](NC(=O)[C@H](C)NC)C(=O)NCC(=O)N[C@@H](CC(C)C)C(=O)N[C@@H](CCSC)C(=O)N[C@H](C(=O)NCC(=O)NCC(=O)N[C@H](C(=O)N[C@H](C(=O)N[C@H](C(=O)N[C@@H](C)C(=O)O)[C@@H](C)CC)C(C)C)C(C)C)C(C)C [[N-Me-A1]Aβ(31–42), (N-Me)A-IGLMVGGWIA] (H-[NMeA]IGLMVGGVVIA-OH; N-terminus assumed) |  |  | 8 ± 1 (≈ 8.91 µg/mL) | Toxicity of the peptide itself (cell viability, MTT) [4]: toxic |
| CC[C@H](C)[C@H](N)C(=O)N[C@H](C(=O)NCC(=O)N[C@@H](CC(C)C)C(=O)N[C@@H](CCSC)C(=O)N[C@H](C(=O)NCC(=O)NCC(=O)N[C@H](C(=O)N[C@H](C(=O)N(C)[C@@H](C)C(=O)N[C@@H](C)C(=O)O)C(C)C)C(C)C)C(C)C)[C@@H](C)CC [[N-Me-A11]Aβ(31–42), IIGLMVGGW-(N-Me)A-A] (H-IIGLMVGGVV[NMeA]A-OH; N-terminus assumed) | 10 ± 1 | 37 ± 3 | 86 ± 22 (≈ 95.8 µg/mL) |  |
| CC[C@H](C)[C@H](N)C(=O)N[C@H](C(=O)NCC(=O)N(C)[C@@H](C)C(=O)N[C@@H](CCSC)C(=O)N[C@H](C(=O)NCC(=O)NCC(=O)N[C@H](C(=O)N[C@H](C(=O)N[C@H](C(=O)N[C@@H](C)C(=O)O)[C@@H](C)CC)C(C)C)C(C)C)C(C)C)[C@@H](C)CC [[N-Me-A4]Aβ(31–42), IIG-(N-Me)A-MVGGWIA] (H-IIG[NMeA]MVGGVVIA-OH; N-terminus assumed) |  |  | 127 ± 37 (≈ 141 µg/mL) |  |
| CC[C@H](C)[C@H](N)C(=O)N[C@H](C(=O)NCC(=O)N[C@@H](CC(C)C)C(=O)N[C@@H](CCSC)C(=O)N[C@H](C(=O)NCC(=O)NCC(=O)N(C)[C@H](C(=O)N[C@H](C(=O)N[C@H](C(=O)N[C@@H](C)C(=O)O)[C@@H](C)CC)C(C)C)C(C)C)C(C)C)[C@@H](C)CC [[N-Me-V9]Aβ(31–42), IIGLMVGG-(N-Me)V-VIA] (H-IIGLMVGG[NMeV]VIA-OH; N-terminus assumed) | 6 ± 1 | 67 ± 8 | 136 ± 18 (≈ 157 µg/mL) | Decrease in activity relative to the corresponding N-Me-A analogue (LDH) [2]: 9.6 fold |
| CC[C@H](C)[C@H](N)C(=O)N[C@H](C(=O)NCC(=O)N[C@@H](CC(C)C)C(=O)N(C)[C@@H](C)C(=O)N[C@H](C(=O)NCC(=O)NCC(=O)N[C@H](C(=O)N[C@H](C(=O)N[C@H](C(=O)N[C@@H](C)C(=O)O)[C@@H](C)CC)C(C)C)C(C)C)C(C)C)[C@@H](C)CC [[N-Me-A5]Aβ(31–42), IIGL-(N-Me)A-VGGWIA] (H-IIGL[NMeA]VGGVVIA-OH; N-terminus assumed) |  |  | 105 ± 20 (≈ 115 µg/mL) |  |
| CC[C@H](C)[C@H](N)C(=O)N[C@H](C(=O)NCC(=O)N[C@@H](CC(C)C)C(=O)N[C@@H](CCSC)C(=O)N(C)[C@@H](C)C(=O)NCC(=O)NCC(=O)N[C@H](C(=O)N[C@H](C(=O)N[C@H](C(=O)N[C@@H](C)C(=O)O)[C@@H](C)CC)C(C)C)C(C)C)[C@@H](C)CC [[N-Me-A6]Aβ(31–42), IIGLM-(N-Me)A-GGWIA] (H-IIGLM[NMeA]GGVVIA-OH; N-terminus assumed) |  |  | 87 ± 18 (≈ 98.1 µg/mL) |  |
| CC[C@H](C)[C@H](N)C(=O)N[C@H](C(=O)NCC(=O)N[C@@H](CC(C)C)C(=O)N[C@@H](CCSC)C(=O)N[C@H](C(=O)NCC(=O)NCC(=O)N[C@H](C(=O)N(C)[C@@H](C)C(=O)N[C@H](C(=O)N[C@@H](C)C(=O)O)[C@@H](C)CC)C(C)C)C(C)C)[C@@H](C)CC [[N-Me-A10]Aβ(31–42), IIGLMVGGV-(N-Me)A-IA] |  |  |  | solubility at 1 min [3]: 121 ± 28 µM (≈ 136 µg/mL) |
| CC[C@H](C)[C@H](N)C(=O)N[C@H](C(=O)NCC(=O)N[C@@H](CC(C)C)C(=O)N[C@@H](CCSC)C(=O)N[C@H](C(=O)NCC(=O)N(C)CC(=O)N[C@H](C(=O)N[C@H](C(=O)N[C@H](C(=O)N[C@@H](C)C(=O)O)[C@@H](C)CC)C(C)C)C(C)C)C(C)C)[C@@H](C)CC [[N-Me-G8]Aβ(31–42), IIGLMVG-(N-Me)G-WIA] (H-IIGLMVG[Sar]VVIA-OH; N-terminus assumed) | 28 ± 1 | 71 ± 20 | 18 ± 2 (≈ 20.8 µg/mL) | Decrease in activity relative to the corresponding N-Me-A analogue (MTT) [1]: 2.3 fold; Decrease in activity relative to the corresponding N-Me-A analogue (LDH) [2]: 5.0 fold |
| CC[C@H](C)[C@H](N)C(=O)N[C@H](C(=O)N(C)CC(=O)N[C@@H](CC(C)C)C(=O)N[C@@H](CCSC)C(=O)N[C@H](C(=O)NCC(=O)NCC(=O)N[C@H](C(=O)N[C@H](C(=O)N[C@H](C(=O)N[C@@H](C)C(=O)O)[C@@H](C)CC)C(C)C)C(C)C)C(C)C)[C@@H](C)CC [[N-Me-G3]Aβ(31–42), II-(N-Me)G-LMVGGWIA] | 26 ± 1 |  | 118 ± 11 (≈ 136 µg/mL) | Decrease in activity relative to the corresponding N-Me-A analogue (MTT) [1]: 1.4 fold |
| CC[C@H](C)[C@H](N)C(=O)N[C@H](C(=O)NCC(=O)N[C@@H](CC(C)C)C(=O)N[C@@H](CCSC)C(=O)N[C@H](C(=O)NCC(=O)N(C)[C@@H](C)C(=O)N[C@H](C(=O)N[C@H](C(=O)N[C@H](C(=O)N[C@@H](C)C(=O)O)[C@@H](C)CC)C(C)C)C(C)C)C(C)C)[C@@H](C)CC [[N-Me-A8]Aβ(31–42), IIGLMVG-(N-Me)A-WIA] (H-IIGLMVG[NMeA]VVIA-OH; N-terminus assumed) | 12 ± 1 | 14 ± 1 | 41 ± 12 (≈ 48 µg/mL) |  |
| IIGLMVGGVVIA-OH [Aβ(31–42), IIGLMVGGVVIA] | 18 ± 1 | 43 ± 2 |  | Rescue from Aβ42-induced inhibition of miniature excitatory postsynaptic current frequency [5]: rescued; solubility at 1 min [3]: 25 ± 4 µM; IC50 [6]: 23 ± 4 µM |
| CC[C@H](C)[C@H](N)C(=O)N(C)[C@@H](C)C(=O)NCC(=O)N[C@@H](CC(C)C)C(=O)N[C@@H](CCSC)C(=O)N[C@H](C(=O)NCC(=O)NCC(=O)N[C@H](C(=O)N[C@H](C(=O)N[C@H](C(=O)N[C@@H](C)C(=O)O)[C@@H](C)CC)C(C)C)C(C)C)C(C)C [[N-Me-A2]Aβ(31–42), I-(N-Me)A-GLMVGGWIA] (H-I[NMeA]GLMVGGVVIA-OH; N-terminus assumed) |  |  | 101 ± 18 (≈ 112 µg/mL) |  |
| CC[C@H](C)[C@H](N)C(=O)N[C@H](C(=O)NCC(=O)N[C@@H](CC(C)C)C(=O)N[C@@H](CCSC)C(=O)N[C@H](C(=O)NCC(=O)NCC(=O)N[C@H](C(=O)N[C@H](C(=O)N[C@H](C(=O)N(C)[C@@H](C)C(=O)O)[C@@H](C)CC)C(C)C)C(C)C)C(C)C)[C@@H](C)CC [[N-Me-A12]Aβ(31–42)] (H-IIGLMVGGVVI[NMeA]-OH; N-terminus assumed) |  |  | 28 ± 13 (≈ 32.4 µg/mL) |  |
